Results collected from several papers.
Lines come from different studies, so protocols differ.

SMILES	target or system	assay	test system	conditions	quantity	result
CNC(=O)c1ccc(-c2cnn3ccc(C(=O)N(C)c4ccc(Cl)c(C(=O)O)c4)cc23)cc1	–	–	female C57BL/6 mouse, plasma	oral, 10 mg/kg/day	AUC	34 ng·h/mL
C[C@]12CC[C@H]3[C@@H](CC=C4CC(O)CC[C@@]43CO)[C@@H]1CCC2O (stereo partly shown)	–	metabolic stability	rat, liver microsomes	–	half-life	19.9 min
CNC(=O)c1ccc(-c2cnn3ccc(C(=O)N(C)c4ccc(Cl)c(C(=O)OC)c4)cc23)cc1	–	–	female C57BL/6 mouse, plasma	oral, 10 mg/kg/day	AUC	9.1 ng·h/mL
CC(C)C[C@H](NC(=O)[C@H](Cc1ccccc1)NC(=O)[C@H](Cc1ccccc1)NC(=O)Cc1ccc(-c2ccccc2)cc1)C(=O)N[C@@H](CCCCN)C(=O)N[C@@H](CCCNC(=N)N)C(=O)N[C@H](C(=O)N[C@@H](Cc1c[nH]c2ccccc12)C(=O)N[C@@H](CCCCN)C(=O)N[C@@H](CCCNC(=N)N)C(=O)O)C(C)C	–	metabolic stability	rat, liver microsomes	1 µM	half-life	5.12 min
CN1CCN(S(=O)(=O)c2cc([N+](=O)[O-])ccc2N(CCOS(C)(=O)=O)CCOS(C)(=O)=O)CC1	–	–	female SCID mouse, plasma	intraperitoneal, 5 mg/kg	AUC(0-inf)	0.5 µM·h
CN1CC[C@H]2c3nc4ccc(Cl)cc4c(=O)n3CC[C@H]21 (racemic)	SH-SY5Y	cell growth or viability, ATP luminescence	–	–	CC50	> 20 µM
NCCNC(=O)O[C@H]1CCC[C@@]2(C1)OOC1(O2)C2CC3CC(C2)CC1C3 (stereo partly shown)	–	–	male CD-1 mouse, plasma	intravenous, 3 mg/kg	AUC(0-inf)	757 ng·h/mL
C=CS(=O)(=O)c1ccc(Nc2nc(OCC3CCCCC3)c3nc[nH]c3n2)cc1	–	–	male BALB/c mouse, plasma	intraperitoneal, 20 mg/kg, single dose	AUC(0-t)	137 ng·h/mL
C[C@]12CC[C@H]3[C@@H](CCC4=CC(=O)CC[C@@]43C)[C@@H]1CC[C@@H]2O	–	metabolic stability	Sprague-Dawley rat, hepatocytes	1 µM	half-life	2.92 min
CONC(=O)[C@H]1[C@@H](O)[C@@]2(O)c3c(OC)cc(OC)cc3O[C@@]2(c2ccc(OC)cc2)[C@@H]1c1ccccc1	–	metabolic stability	rat, liver microsomes	–	half-life	58.3 min
Cn1nccc1[C@]1(CNC(=O)c2ccc(F)c(F)c2-c2ccc(C(F)(F)F)cc2)NC(=O)NC1=O	–	–	male C57BL/6 mouse, plasma	oral, 1 mg/kg	bioavailability	132%
COCC1=N[C@@]2(O)[C@H](C(=O)N(C)OC)[C@@H](c3ccccc3)[C@]3(c4ccc(OC)cc4)Oc4cc(OC)cc(OC)c4[C@]23N1	–	metabolic stability	male Sprague-Dawley rat, liver microsomes	1 µM, pH 7.4	half-life	74.7 min
COc1cc(Cl)cc2c(=O)n3c(nc12)[C@@H]1CCCN(C)[C@@H]1CC3 (racemic)	SH-SY5Y	cell growth or viability, ATP luminescence	–	72 h	CC50	> 20 µM
